Where “and” joins values, the source holds several entries; their conditions need not be identical. Identical values can stand only once.
How the values were obtained:
IMR90 lung fibroblast = IMR90 lung fibroblast viability; assay type: cell-based; details: IMR90 lung fibroblasts
GST-Pin1 = GST-Pin1 (Homo sapiens, UniProt Q13526); assay: Competitive fluorescence polarization; assay type: binding
Outline: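 GST-Pin1 (250 nM) preincubated 14 h at 4 °C with compound and 5 nM N-terminal fluorescein-labelled peptide probe (Bth-D-pThr-Pip-Nal). Buffer: 10 mM HEPES, 10 mM NaCl, 1% glycerol pH 7.4, 10 µg ml-1 BSA, 0.01% Tween-20, 1 mM DTT. Ki calculated from probe concentration, 85% probe bound and Pin1 concentration. Kinact from dose- and time-dependent runs. n = 3 samples ± s.e.m.; 2 experiments.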

Pin1 [1] = assay: Live cell competition pulldown; assay type: cell-based
Outline: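 2.5 million cells per 10-cm plate, dosed next day with DMSO or test compound (5 h, or as indicated). Cells washed in cold PBS, scraped and lysed in HEPES pH 7.4/NP-40 buffer with TCEP. Lysate (500 µg) incubated with desthiobiotin probe (1 µM, 1 h, 4 °C), then streptavidin agarose (1.5 h, 4 °C). Pin1 pulldown detected by immunoblot.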

[2] = Hepatic microsome stability; assay type: in vitro ADME, mouse; details: 1 μM, 1 mg ml^−1 microsomes, NADPH
Outline: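 Test compound (1 µM) incubated with hepatic microsomes (1 mg ml-1) in 100 mM KPi, pH 7.4. Reaction started by adding 1 mM NADPH.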

Pin1 [3] = assay: In vivo Pin1 engagement, spleen competition pulldown; design: species or system mice; details: 20 mg kg^–1 oral gavage, three doses over 2 days
Outline: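 Mice dosed by oral gavage with vehicle or 10 or 20 mg kg-1, three doses over two consecutive days. Spleens harvested 4 h after the last dose, ground and lysed in HEPES pH 7.4/NaCl/glycerol/TCEP/NP-40 buffer with protease inhibitors. Lysate clarified and normalized by BCA to 2.5 µg µl-1. Competition pulldown run with a desthiobiotin-tagged probe analogue.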

[4] = test system: radioresistant HeLa cells; assay: Radiosensitization AlamarBlue viability assay; assay type: cell-based; details: 7.5 Gy IR
Outline: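 HeLa cells seeded at 200 per well. Treated with compound 16 h later, then given 7.5 Gy X-ray 1 h after treatment. AlamarBlue (10% final) added 3 days post-irradiation. Absorbance read at 570 nm, 600 nm reference, 4 days post-irradiation. Background taken from cell-free wells; % survival set against DMSO-treated, nonirradiated controls.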

[5] = test system: 275 human cancer cell lines; assay: PRISM cancer cell viability screening; assay type: cell-based; details: 5-day treatment, 275 cell lines
Outline: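 Pooled, 24-nucleotide-barcoded cancer cell lines (275 in total) exposed to test compound for 5 days. Eight-point curve in fourfold dilutions from a top concentration of 20 µM.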

WT PATU-8988T cells = assay: 2D growth over time viability; assay type: cell-based; details: 1 μM, 6 and 8 days
Outline: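 PATU-8988T cells plated at 100 per well (other lines 500), with one plate per time point (days 0, 2, 4, 6, 8). Treated the day after plating with DMSO or compound and held at 37 °C, 5% CO2. Medium plus fresh compound replaced every 48 h. CellTiter-Glo luminescence read; day 0 read before treatment. Values divided by mean day 0 reading; n = 3 biological replicates.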

MDA-MB-468 = assay: 2D growth over time viability; assay type: cell-based; details: up to 8 days, 2.5 μM
Outline: (§1)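 Cells seeded at 500 per well (PATU-8988T: 100 per well) and dosed with test compound or DMSO the next day. Kept at 37 °C, 5% CO2, with medium and compound renewed every 48 h. One plate per time point (days 0, 2, 4, 6, 8); the day 0 plate was read before dosing. Viability measured by CellTiter-Glo luminescence.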

PC3 = assay: 2D growth over time viability; assay type: cell-based; details: up to 8 days
Outline: as §1

NGP = assay: 2D growth over time viability; assay type: cell-based; details: 2.5 μM after 8 days
Outline: as §1

PATU-8988T WT Pin1 cells = assay: 3D Matrigel dome antiproliferative assay; assay type: cell-based; details: 1 μM, 9-day treatment
Outline: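 1,000 cells per Matrigel dome, one dome per well, left 15 min at 37 °C to solidify. Medium with test compound renewed every 3 days. After 9 days, 3D CellTiter-Glo was added and the plate shaken 1 h at room temperature before reading luminescence. n = 9 biological replicates per condition.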

c-Myc protein levels = assay: c-Myc protein level immunoblot; assay type: cell-based
Mino B cells = assay: RNA-seq differential expression; assay type: cell-based, human; details: 1 μM, 6 h
Outline: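 Mino cells grown in RPMI 1640 with 15% FBS and 1% penicillin/streptomycin at 37 °C, 5% CO2 in a humidified incubator.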

[6] = test system: Myc transcriptional activity in HEK293 cells; assay: Myc luciferase reporter assay; assay type: cell-based; details: 2 μM, 48 h, cotransfected Pin1
Outline: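 HEK293 cells (DMEM, 10% FBS, 2.5 mM L-glutamine, nonessential amino acids) grown in six-well plates to 80% confluence. Lipofected with 4× E-box-luciferase and Pin1-Flag plasmids plus β-galactosidase as internal control. Compound added at transfection; cells harvested 48 h later. Cells lysed, sonicated and cleared before luciferase read-out.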

Th-MYCN mice tumors = assay: Th-MYCN murine neuroblastoma model; assay type: in vivo
Outline: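 Tumours in TH-MYCN mice monitored weekly by palpation; mice with 4–5 mm tumours were enrolled. Groups received test compound at 40 mg kg-1 by oral gavage once or twice daily, or vehicle (5% NMP, 5% kolliphor, 20% DMSO) once daily. The twice-daily arm was capped at 56 doses. Tumour volume measured by 1 Tesla MRI under isoflurane with core temperature held at 37 °C. Two-tailed Student's t test.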

[7] = test system: KPC mouse-derived pancreatic cancer cells in B6 mice; assay: KPC orthotopic pancreatic cancer mouse model; assay type: in vivo; details: for survival: n = 8
Outline: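 Pancreatic cancer cells from a KPC mouse (Pdx1-Cre, lsl-KrasG12D/+, lsl-tp53R172H/+) transplanted orthotopically into the pancreatic tail of B6 mice. Daily IP dosing with vehicle or test compound at 20 or 40 mg kg-1 began one week later. Mice were euthanised when the largest control tumour reached 2 cm in length, and tumours were collected and measured.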

[8] = dose- and time-dependent FP assay

GST-Pin1, sequence (Q13526 whole entry): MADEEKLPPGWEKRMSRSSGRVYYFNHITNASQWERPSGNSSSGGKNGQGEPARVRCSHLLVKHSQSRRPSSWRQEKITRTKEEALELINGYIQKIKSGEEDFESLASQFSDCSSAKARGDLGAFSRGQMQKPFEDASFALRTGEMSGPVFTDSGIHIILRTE

CC(C)(C)CN(C(=O)CCl)C1CCS(=O)(=O)C1 (centres unmarked) [Sulfopin]
no toxicity up to (IMR90 viability) (IMR90 lung fibroblast): > 25 µM | Kinact (GST-Pin1; [8]): 0.03 min⁻¹ | second-order rate constant (Kinact/Ki) (GST-Pin1; [8]): 84 M⁻¹ s⁻¹ | Ki (GST-Pin1; read-out: apparent Ki (FP assay), after 14 h incubation): 17 nM | time to complete Pin1 engagement (Pin1 [1]; 1-μM treatment, PATU-8988T cells): ≤ 4 h | concentration fully engaging Pin1 (Pin1 [1]; HCT116 cells, 5 h): 0.5 µM | concentration of maximal Pin1 engagement (Pin1 [1]; PATU-8988T and HCT116 cells, 5 h): 0.5 to 1 µM | concentration fully engaging Pin1 (Pin1 [1]; PATU-8988T cells, 5 h): 1 µM | Pin1 engagement after 72 h (Pin1 [1]; PATU-8988T or HCT116 cells, 72 h): > 50% | half-life in mouse hepatic microsomes [2]: 41 min | in vivo Pin1 engagement in spleen (Pin1 [3]): Effective Pin1 engagement was observed in three out of three mice | resensitization to irradiation [4]: significantly resensitized them to irradiation in a dose-dependent manner | antiproliferative activity (PRISM) [5]: limited to no antiproliferative activity | number of cell lines with EC50 <3 μM [5]: nine | effect on cellular viability (WT PATU-8988T cells): significant effect on cellular viability after 6 and 8 days | antiproliferative effect (growth over time) (MDA-MB-468): most pronounced sensitivity | antiproliferative effect (growth over time) (PC3): only slight effects | antiproliferative effect (growth over time) (NGP): significant viability effects | antiproliferative activity in 3D Matrigel domes (PATU-8988T WT Pin1 cells): modest antiproliferative activity | c-Myc protein levels (c-Myc protein levels): increased c-Myc protein levels | number of genes significantly downregulated (Mino B cells): 206 | relative luciferase activity (Myc reporter) [6]: significant reduction in relative luciferase activity | average increase in survival (Th-MYCN mice tumors; 40 mg kg^−1 BID oral gavage): 28 days | mice with actual reduction in tumor size (MRI) (Th-MYCN mice tumors; 40 mg kg^−1 BID, 7-day treatment, n = 6): five out of six | average increase in survival (Th-MYCN mice tumors; 40 mg kg^−1 QD oral gavage): 10 days | survival ([7]; 20 mg kg^−1 daily): 37.5 days | average tumor volume ([7]; 40 mg kg^−1 daily IP, 27 days, n = 4): 1,210.91 cm^3 | survival ([7]; 40 mg kg^−1 daily): 48.125 days | average increase in survival ([7]; 40 mg kg^−1 versus control): 18.125 days and 18 days
